Assay results reported in ChEMBL document CHEMBL4396947, “Synthesis and characterization of novel isoform-selective IP6K1 inhibitors” (Bioorg Med Chem Lett, 2019).
In brackets after ≈: the same amount, converted by molar mass.

Tests used:
[1] = target: Ribosomal protein S6 kinase alpha-4 (Homo sapiens) (UniProt O75676); assay: Inhibition of full length recombinant human MSK2 assessed as residual activity at 10 uM using GRPRTSSFAEGKK as substrate incubated for 40 mins in presence of [gamma-33P]ATP at Km concentration by radiometric assay relative to control
Chain of Ribosomal protein S6 kinase alpha-4 (Homo sapiens) (O75676 whole entry, looked up): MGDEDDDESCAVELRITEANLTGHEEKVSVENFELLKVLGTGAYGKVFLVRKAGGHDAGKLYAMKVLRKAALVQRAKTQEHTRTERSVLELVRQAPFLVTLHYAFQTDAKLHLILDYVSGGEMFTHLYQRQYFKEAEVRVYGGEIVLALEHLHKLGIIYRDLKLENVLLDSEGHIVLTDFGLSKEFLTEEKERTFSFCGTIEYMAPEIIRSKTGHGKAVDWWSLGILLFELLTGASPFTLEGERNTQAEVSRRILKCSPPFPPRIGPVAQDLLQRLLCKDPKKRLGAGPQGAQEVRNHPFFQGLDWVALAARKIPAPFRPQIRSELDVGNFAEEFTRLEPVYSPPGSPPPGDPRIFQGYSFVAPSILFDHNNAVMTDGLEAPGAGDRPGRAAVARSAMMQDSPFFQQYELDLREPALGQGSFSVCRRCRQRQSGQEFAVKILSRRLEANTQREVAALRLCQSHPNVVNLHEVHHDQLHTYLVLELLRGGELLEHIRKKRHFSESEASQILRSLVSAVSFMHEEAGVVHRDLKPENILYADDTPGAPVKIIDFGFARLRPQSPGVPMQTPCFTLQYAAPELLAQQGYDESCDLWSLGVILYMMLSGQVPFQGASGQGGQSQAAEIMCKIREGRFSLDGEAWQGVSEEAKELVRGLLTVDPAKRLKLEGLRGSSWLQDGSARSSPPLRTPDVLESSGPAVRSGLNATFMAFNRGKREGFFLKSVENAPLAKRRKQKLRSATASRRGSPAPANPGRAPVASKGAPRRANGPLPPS

[2] = target: Vascular endothelial growth factor receptor 2 (Homo sapiens) (UniProt P35968); assay: Inhibition of human recombinant KDR (790 to end residues) assessed as residual activity at 10 uM using myelin basic protein as substrate incubated for 40 mins in presence of [gamma-33P]ATP at Km concentration by radiometric assay relative to control
Chain of Vascular endothelial growth factor receptor 2 (Homo sapiens) (P35968 whole entry): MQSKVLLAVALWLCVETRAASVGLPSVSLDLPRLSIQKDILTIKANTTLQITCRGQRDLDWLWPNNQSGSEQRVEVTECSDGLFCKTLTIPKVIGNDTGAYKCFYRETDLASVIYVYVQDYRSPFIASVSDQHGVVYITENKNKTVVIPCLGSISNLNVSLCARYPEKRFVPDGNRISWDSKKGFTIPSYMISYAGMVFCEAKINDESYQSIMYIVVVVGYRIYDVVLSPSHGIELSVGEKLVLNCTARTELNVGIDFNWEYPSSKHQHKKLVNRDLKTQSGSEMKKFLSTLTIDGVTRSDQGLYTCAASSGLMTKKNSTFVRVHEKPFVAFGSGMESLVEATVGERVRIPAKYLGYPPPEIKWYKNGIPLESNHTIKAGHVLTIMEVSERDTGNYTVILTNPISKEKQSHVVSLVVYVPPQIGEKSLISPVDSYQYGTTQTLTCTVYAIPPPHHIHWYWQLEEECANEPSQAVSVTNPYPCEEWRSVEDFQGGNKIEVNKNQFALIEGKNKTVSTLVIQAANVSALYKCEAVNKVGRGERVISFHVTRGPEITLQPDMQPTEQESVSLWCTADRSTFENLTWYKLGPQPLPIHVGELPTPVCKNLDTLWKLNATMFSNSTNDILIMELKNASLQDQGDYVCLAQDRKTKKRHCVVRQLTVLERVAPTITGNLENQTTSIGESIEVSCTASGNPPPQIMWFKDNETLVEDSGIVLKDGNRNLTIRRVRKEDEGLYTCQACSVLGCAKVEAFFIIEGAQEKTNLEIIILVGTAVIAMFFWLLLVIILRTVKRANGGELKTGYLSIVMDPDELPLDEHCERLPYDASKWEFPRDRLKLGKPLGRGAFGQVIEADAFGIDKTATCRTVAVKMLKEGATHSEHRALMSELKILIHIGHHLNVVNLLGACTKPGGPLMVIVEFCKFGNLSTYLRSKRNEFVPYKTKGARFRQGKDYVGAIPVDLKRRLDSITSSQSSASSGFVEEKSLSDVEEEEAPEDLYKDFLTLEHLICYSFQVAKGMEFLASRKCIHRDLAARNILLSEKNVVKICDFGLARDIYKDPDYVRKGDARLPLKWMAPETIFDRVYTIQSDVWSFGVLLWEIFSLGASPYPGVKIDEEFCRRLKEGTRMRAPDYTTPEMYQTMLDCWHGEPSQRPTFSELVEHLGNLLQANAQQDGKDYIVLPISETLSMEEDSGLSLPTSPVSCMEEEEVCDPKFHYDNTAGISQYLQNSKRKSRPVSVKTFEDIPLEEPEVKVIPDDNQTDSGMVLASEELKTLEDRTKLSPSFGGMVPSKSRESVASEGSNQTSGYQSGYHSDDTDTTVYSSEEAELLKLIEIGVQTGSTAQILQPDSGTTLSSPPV

[3] = target: Inositol hexakisphosphate kinase 3 (Homo sapiens, UniProt Q96PC2); assay: Inhibition of IP6K3 (unknown origin) incubated for 120 mins using IP6 as substrate in presence of ATP by ADP-Glo reagent based luminescence assay
Procedure, shortened: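 Luminescent ADP-Glo Max format adapted for IP6K, with purified enzyme and ATP at 1 mM, which is consumed as the kinase reaction proceeds. IC50 taken from the resulting inhibition data.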

[4] = target: CDK6/cyclin D3 (Homo sapiens) (UniProt P30281+Q00534); assay: Inhibition of human full length recombinant CDK6/cyclinD3 assessed as residual activity at 10 uM using Histone H1 as substrate incubated for 40 mins in presence of [gamma-33P]ATP at Km concentration by radiometric assay relative to control; type: protein-complex assay
[5] = target: Platelet-derived growth factor receptor beta (Homo sapiens) (UniProt P09619); assay: Inhibition of recombinant human PDGFRbeta (557 to end residues) assessed as residual activity at 10 uM using poly (Glu,Tyr) 4:1 as substrate incubated for 40 mins in presence of [gamma-33P]ATP at Km concentration by radiometric assay relative to control
[6] = target: MAP kinase-interacting serine/threonine-protein kinase 2 (Homo sapiens) (UniProt Q9HBH9); assay: Inhibition of full length recombinant human MNK2 assessed as residual activity at 10 uM using myelin basic protein as substrate incubated for 40 mins in presence of [gamma-33P]ATP at Km concentration by radiometric assay relative to control
[7] = target: Insulin-like growth factor 1 receptor (Homo sapiens) (UniProt P08069); assay: Inhibition of human recombinant IGF1R (959 to end residues) assessed as residual activity at 10 uM using KKKSPGEYVNIEF as substrate incubated for 40 mins in presence of [gamma-33P]ATP at Km concentration by radiometric assay relative to control
[8] = Solubility of compound in pH 7.4 PBS at 100 ug/ml incubated for 2 hrs by LC-MS/MS analysis; type: physicochemical; conditions: buffer, pH 7.4, 2 h
Homo sapiens [9] = organism: Homo sapiens; assay: Selectivity ratio of Ki for IP6K3 (unknown origin) to Ki for IP6K1 (unknown origin)
Procedure, shortened: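 Purified IP6K1, IP6K2 and IP6K3 were each tested in an ADP-Glo Max luminescence assay optimized for IP6K, with 1 mM ATP consumed as the kinase reaction proceeds. IC50 values from each isoform were converted to Ki with the Cheng-Prusoff equation, and the Ki ratio versus IP6K1 was taken.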

[10] = target: Dual specificity mitogen-activated protein kinase kinase 1 (Homo sapiens) (UniProt Q02750); assay: Inhibition of full length recombinant human MEK1 assessed as residual activity at 10 uM using inactive MAPK2 as substrate incubated for 40 mins in presence of [gamma-33P]ATP at Km concentration by radiometric assay relative to control
[11] = Half life in rat microsomes at 1 uM in presence of NADPH; type: ADME, Microsome
[12] = target: Tyrosine-protein kinase Fyn (Homo sapiens) (UniProt P06241); assay: Inhibition of human full length recombinant FYN assessed as residual activity at 10 uM using KVEKIGEGTYGVV as substrate incubated for 40 mins in presence of [gamma-33P]ATP at Km concentration by radiometric assay relative to control
[13] = target: PI3K p110 beta/p85 alpha (Homo sapiens) (UniProt P27986+P42338); assay: Inhibition of recombinant full length human PI3K p110beta/p85alpha assessed as residual activity at 10 uM incubated for 40 mins in presence of [gamma-33P]ATP at Km concentration by radiometric assay relative to control; type: protein-complex assay
[14] = target: Inositol hexakisphosphate kinase 2 (Homo sapiens, UniProt Q9UHH9); assay: Inhibition of IP6K2 (unknown origin) in presence of ATP at Km concentration by Cheng-Prusoff equation analysis
Chain of Inositol hexakisphosphate kinase 2 (Q9UHH9 whole entry, canonical isoform): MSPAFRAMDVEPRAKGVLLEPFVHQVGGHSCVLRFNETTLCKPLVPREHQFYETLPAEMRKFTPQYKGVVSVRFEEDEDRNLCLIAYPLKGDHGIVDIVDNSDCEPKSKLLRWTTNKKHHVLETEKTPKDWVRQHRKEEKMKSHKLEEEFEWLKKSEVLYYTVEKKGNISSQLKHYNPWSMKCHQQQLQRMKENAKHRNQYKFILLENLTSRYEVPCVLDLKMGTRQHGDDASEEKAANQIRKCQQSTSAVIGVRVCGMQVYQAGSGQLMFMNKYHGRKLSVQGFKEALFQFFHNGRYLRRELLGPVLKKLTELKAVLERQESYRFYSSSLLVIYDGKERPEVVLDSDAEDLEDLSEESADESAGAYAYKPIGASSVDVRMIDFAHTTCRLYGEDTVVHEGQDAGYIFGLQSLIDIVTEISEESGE
Procedure, shortened: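 Purified IP6K isoforms run in the ADP-Glo Max kinase assay with 1 mM ATP. Measured IC50 values converted to Ki with the Cheng-Prusoff equation.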

[15] = target: CDK7/Cyclin H/MNAT1 (Homo sapiens) (UniProt P51946+P50613+P51948); assay: Inhibition of human full length recombinant CDK7/cyclinH/MAT1 assessed as residual activity at 10 uM using peptide as substrate incubated for 40 mins in presence of [gamma-33P]ATP at Km concentration by radiometric assay relative to control; type: protein-complex assay
[16] = target: Tyrosine-protein kinase JAK2 (Homo sapiens) (UniProt O60674); assay: Inhibition of human recombinant JAK2 (808 to end residues) assessed as residual activity at 10 uM using KTFCGTPEYLAPE as substrate incubated for 40 mins in presence of [gamma-33P]ATP at Km concentration by radiometric assay relative to control
Chain of Tyrosine-protein kinase JAK2 (Homo sapiens) (O60674 whole entry, the tested form may be a part): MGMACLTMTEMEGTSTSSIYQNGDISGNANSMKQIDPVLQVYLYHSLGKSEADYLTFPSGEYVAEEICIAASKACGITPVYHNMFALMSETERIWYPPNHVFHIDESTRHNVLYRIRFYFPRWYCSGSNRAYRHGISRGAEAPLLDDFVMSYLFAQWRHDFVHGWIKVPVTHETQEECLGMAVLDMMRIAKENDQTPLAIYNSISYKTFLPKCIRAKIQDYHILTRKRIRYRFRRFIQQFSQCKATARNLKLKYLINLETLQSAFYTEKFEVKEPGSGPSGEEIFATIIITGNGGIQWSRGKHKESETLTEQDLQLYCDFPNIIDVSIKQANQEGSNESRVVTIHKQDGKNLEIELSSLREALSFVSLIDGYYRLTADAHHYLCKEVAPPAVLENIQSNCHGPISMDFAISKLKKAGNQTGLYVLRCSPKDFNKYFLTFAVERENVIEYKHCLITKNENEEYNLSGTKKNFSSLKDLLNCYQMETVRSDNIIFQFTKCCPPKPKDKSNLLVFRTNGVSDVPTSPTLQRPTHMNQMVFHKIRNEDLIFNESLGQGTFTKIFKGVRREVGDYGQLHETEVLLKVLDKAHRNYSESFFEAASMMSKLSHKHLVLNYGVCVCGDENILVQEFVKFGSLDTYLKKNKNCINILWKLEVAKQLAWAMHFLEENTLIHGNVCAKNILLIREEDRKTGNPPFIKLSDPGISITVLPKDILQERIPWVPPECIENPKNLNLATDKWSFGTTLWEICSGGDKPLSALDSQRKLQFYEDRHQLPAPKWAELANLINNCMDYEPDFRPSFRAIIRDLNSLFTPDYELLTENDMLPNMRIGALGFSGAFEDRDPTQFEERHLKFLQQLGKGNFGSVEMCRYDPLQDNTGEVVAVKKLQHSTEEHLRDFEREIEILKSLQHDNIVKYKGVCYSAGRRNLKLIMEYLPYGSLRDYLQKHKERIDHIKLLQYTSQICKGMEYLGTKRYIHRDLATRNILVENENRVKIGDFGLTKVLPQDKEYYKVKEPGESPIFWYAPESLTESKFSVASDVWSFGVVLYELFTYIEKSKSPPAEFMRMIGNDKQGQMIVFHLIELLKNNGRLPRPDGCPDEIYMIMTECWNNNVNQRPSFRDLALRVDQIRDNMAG

[17] = target: Rho-associated protein kinase 1 (Homo sapiens) (UniProt Q13464); assay: Inhibition of recombinant human ROCK1 (17 to 535 residues) assessed as residual activity at 10 uM using KEAKEKRQEQIAKR as substrate incubated for 40 mins in presence of [gamma-33P]ATP at Km concentration by radiometric assay relative to control
Chain of Rho-associated protein kinase 1 (Homo sapiens) (Q13464 2-1354 limits assumed): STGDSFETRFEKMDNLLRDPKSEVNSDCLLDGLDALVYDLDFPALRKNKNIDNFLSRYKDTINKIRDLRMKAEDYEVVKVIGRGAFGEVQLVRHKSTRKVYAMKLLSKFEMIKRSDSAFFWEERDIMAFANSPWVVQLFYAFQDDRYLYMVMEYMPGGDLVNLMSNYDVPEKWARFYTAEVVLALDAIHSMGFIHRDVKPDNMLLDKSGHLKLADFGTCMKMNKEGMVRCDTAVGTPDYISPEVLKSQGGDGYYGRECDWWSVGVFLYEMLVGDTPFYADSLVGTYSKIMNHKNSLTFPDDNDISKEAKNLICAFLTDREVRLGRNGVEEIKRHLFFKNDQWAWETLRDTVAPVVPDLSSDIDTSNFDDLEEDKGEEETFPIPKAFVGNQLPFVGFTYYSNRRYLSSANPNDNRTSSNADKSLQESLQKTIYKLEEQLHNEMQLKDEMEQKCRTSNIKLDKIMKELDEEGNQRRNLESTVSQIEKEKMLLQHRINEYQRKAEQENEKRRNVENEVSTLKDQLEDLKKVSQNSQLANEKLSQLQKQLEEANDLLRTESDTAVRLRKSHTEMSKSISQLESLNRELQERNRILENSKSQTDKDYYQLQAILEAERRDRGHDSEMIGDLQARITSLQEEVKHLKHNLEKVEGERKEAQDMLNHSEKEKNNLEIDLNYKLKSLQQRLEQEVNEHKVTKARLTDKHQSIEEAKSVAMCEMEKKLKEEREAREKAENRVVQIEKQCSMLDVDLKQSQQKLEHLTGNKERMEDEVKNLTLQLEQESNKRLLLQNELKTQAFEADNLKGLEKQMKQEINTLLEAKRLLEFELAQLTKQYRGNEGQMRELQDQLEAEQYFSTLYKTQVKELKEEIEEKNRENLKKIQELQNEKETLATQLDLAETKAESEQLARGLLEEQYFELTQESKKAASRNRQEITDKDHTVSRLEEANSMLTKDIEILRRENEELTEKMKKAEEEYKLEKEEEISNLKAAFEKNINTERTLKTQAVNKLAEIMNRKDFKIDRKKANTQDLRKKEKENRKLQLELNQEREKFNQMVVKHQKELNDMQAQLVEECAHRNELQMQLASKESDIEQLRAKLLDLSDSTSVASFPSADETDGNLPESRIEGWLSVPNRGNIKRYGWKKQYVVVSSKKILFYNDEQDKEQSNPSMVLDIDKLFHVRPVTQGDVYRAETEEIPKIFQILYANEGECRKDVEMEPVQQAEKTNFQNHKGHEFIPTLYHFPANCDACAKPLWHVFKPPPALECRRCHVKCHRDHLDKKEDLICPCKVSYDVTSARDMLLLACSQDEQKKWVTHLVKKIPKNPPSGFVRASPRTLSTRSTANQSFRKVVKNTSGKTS

Homo sapiens [18] = organism: Homo sapiens; assay: Inhibition of recombinant human PRAK 5 R291E mutant assessed as residual activity at 10 uM using KKLRRTLSVA as substrate incubated for 40 mins in presence of [gamma-33P]ATP at Km concentration by radiometric assay relative to control
[19] = target: Protein kinase C alpha type (Homo sapiens) (UniProt P17252); assay: Inhibition of recombinant full length human PKCalpha assessed as residual activity at 10 uM using histone H1 as substrate incubated for 40 mins in presence of [gamma-33P]ATP at Km concentration by radiometric assay relative to control
[20] = target: CDK2/Cyclin A2 (Homo sapiens) (UniProt P24941+P20248); assay: Inhibition of human full length recombinant CDK2/cyclinA assessed as residual activity at 10 uM using Histone H1 as substrate incubated for 40 mins in presence of [gamma-33P]ATP at Km concentration by radiometric assay relative to control; type: protein-complex assay
[21] = target: Mitogen-activated protein kinase 14 (Homo sapiens) (UniProt Q16539); assay: Inhibition of recombinant full length human SAPK2alpha assessed as residual activity at 10 uM using myelin basic protein as substrate incubated for 40 mins in presence of [gamma-33P]ATP at Km concentration by radiometric assay relative to control

COc1ccc2c(CCNc3nc(NCc4ccc(=O)[nH]c4)c4nc[nH]c4n3)c[nH]c2c1
Activity [1]: 96% | Activity [2]: 60% | IC50 [3]: 15 µM | Activity [4]: 82% | Activity [5]: 101% | Activity [6]: 76% | Activity [7]: 86% | solubility [8]: 51 µg/mL (≈ 118 µM) | Ratio Ki (Homo sapiens [9]): 48.1 | Activity [10]: 11% | t1/2 [11]: 38 min | Activity [12]: 84% | Activity [13]: 93% | Ki [14]: 4.88 µM | Activity [15]: 48% | Activity [16]: 96% | Activity [17]: 91% | Activity (Homo sapiens [18]): 87% | Activity [19]: 86% | Activity [20]: 90% | Activity [21]: 92%
